Consider 20 compounds from ChEMBL document CHEMBL1135830, “NMR-based modification of matrix metalloproteinase inhibitors with improved bioavailability” (J Med Chem, 2002).

The target of data set [1] is T1, Stromelysin-1 (Homo sapiens, UniProt P08254). The data set is described as follows: Inhibition of Stromelysin (MMP-3). Details: species or system Rattus norvegicus.
Data set [2] deals with T1, Stromelysin-1. The data set is described as follows: Binding to stromelysin (MMP-3) in place of acetohydroxamic acid. Details: species or system Rattus norvegicus. The gist of the method:
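Binding detected by sensitivity-enhanced 15N HSQC on uniformly 15N-labeled stromelysin catalytic domain (residues 81-256), 0.3 mM protein in H2O/D2O 9:1 Tris buffer 50 mM pH 7.0, 20 mM CaCl2, 0.05% sodium azide. Ligands added from perdeuterated DMSO, screened at 25.0 mM each; spectra with versus without compound compared for shifts at 500 MHz.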

Data set [3] addresses T1, Stromelysin-1. In words: Binding to stromelysin (MMP-3) in the presence of 1-Napthohydroxamate. Also noted: species or system Rattus norvegicus. The gist of the method: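 Catalytic domain of stromelysin (residues 81-256), uniformly ¹⁵N-labeled, at 0.3 mM in H₂O/D₂O (9/1) with 50 mM Tris pH 7.0, 20 mM CaCl₂ and 0.05% sodium azide. Compounds were added from perdeuterated DMSO solutions. Binding was detected as changes in sensitivity-enhanced ¹⁵N HSQC spectra (500 MHz), recorded with and without compound.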

The subject of data set [4] is Rattus norvegicus. In words: Bioavailability after peroral administration at 30 mg/kg against Stromelysin in rat. Format: ADME, organism-based. The gist of the method: (§1)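 Rats (4 per compound, across two studies) dosed orally at 30 mg/kg in hydroxypropyl methyl cellulose. Tail-vein blood drawn at intervals over 7 h, deproteinated with 2 volumes methanol containing 0.1% acetic acid. Drug level in the extract quantified by bioassay against recombinant stromelysin.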

For data set [5], the target named is T1, Stromelysin-1. In words: Binding to stromelysin (MMP-3) in the presence of acetohydroxamic acid. Details: species or system Rattus norvegicus. The essentials:
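Uniformly 15N-labeled stromelysin catalytic domain (residues 81-256) at 0.3 mM in 50 mM Tris, pH 7.0, H2O/D2O 9/1, with 20 mM CaCl2 and 0.05% sodium azide. Sensitivity-enhanced 15N HSQC spectra were recorded at 500 MHz with and without compound added in perdeuterated DMSO. Binding was read from changes in the HSQC spectrum.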

A short description of data set [6]: Half-life period was determined. The data set is classed as ADME. The essentials:
as §1

Data set [7] in a line: Cmax was determined. The data set is classed as ADME, organism-based. The settings on record: in vivo. The gist of the method:
as §1

Bounds are passed on as bounds.

T1 sequence (P08254 whole entry): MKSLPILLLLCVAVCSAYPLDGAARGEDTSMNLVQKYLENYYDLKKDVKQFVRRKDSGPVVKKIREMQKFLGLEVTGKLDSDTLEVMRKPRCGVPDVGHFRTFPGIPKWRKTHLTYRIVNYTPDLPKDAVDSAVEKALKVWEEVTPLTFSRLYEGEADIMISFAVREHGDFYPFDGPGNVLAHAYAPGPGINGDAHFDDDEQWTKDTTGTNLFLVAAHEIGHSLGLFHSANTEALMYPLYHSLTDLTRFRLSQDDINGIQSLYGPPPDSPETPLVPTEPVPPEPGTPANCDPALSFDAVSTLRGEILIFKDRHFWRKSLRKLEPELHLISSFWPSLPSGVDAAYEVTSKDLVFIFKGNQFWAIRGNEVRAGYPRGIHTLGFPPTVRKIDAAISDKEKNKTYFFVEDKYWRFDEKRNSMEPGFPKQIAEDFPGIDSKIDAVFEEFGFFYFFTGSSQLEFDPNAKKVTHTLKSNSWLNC

One may read the IC50 as the concentration needed to halve the response being measured. The low end stands for inhibition by little substance, the high end for a need for much substance. The Kd is the concentration at which binding is half-saturated. Regarding `O=C(NO)c1cccc2ccccc12`, half-maximal inhibition in data set [1] (IC50) was put at 50 µM. The compound also registered a Kd in data set [2] of 0.05 mM.
Take `COc1ccc(-c2ccc(S(=O)(=O)NCCc3ccc4ccccc4c3C(=O)NO)cc2)cc1`: inhibition in data set [1] was half-maximal at 10 µM (IC50).
For `Oc1ccc(-c2ccc(O)cc2)cc1`, the Kd in data set [3] stood at 150 µM.
As to `N#Cc1ccc(-c2ccc(OCCC(=O)NO)cc2)cc1`, the IC50 in data set [4] was 57 nM.
Consider `SCc1cccs1`, for which, in data set [2], the Kd came to 0.15 mM.
The compound `N#Cc1ccc(-c2ccc(OCc3ccc4ccccc4c3C(=O)NO)cc2)cc1` showed an IC50 in data set [1] of more than 10 µM.
The compound `CC(=O)c1ccccn1` displayed a Kd in data set [2] of more than 25 mM.
Take `N#Cc1ccc(-c2ccc(O)cc2)cc1`: the Kd in data set [3] and in data set [5] was less than 50 µM each time.
In turn, `O=C(O)CCS` [MERCAPTOPROPIONIC ACID] displayed a Kd in data set [2] of 3 mM.
Usually half-life stands for the time in which the quantity being followed falls by half. A word on the Cmax: it is the maximum level reached in the sampled fluid or tissue. With `N#Cc1ccc(-c2ccc(OCCOc3ccc4ccccc4c3C(=O)NO)cc2)cc1`, it took 340 nM to reach half-maximal inhibition in data set [4] (IC50). Also, the half-life in data set [6] was 120 min. This compound returned a Cmax in data set [7] of 28 µM.
Take `N#Cc1ccc(-c2ccc(OCCCOc3ccc4ccccc4c3C(=O)NO)cc2)cc1`: in data set [1], the IC50 turned out to be 10 µM.
Take `NC(=O)NO` [HYDROXYUREA]: in data set [2], the Kd is more than 25 mM.
Consider `c1ccc(-c2ccncc2)cc1`, for which the Kd in data set [3] turned out to be 900 µM.
Turning to `O=C(CC(=O)C(F)(F)F)c1ccccc1`, the Kd in data set [2] is more than 25 mM.
Turning to `CCOC(=O)NO` [ETHYL HYDROXYCARBAMATE], in data set [2], the Kd was more than 25 mM.
In data set [2], `O=C(NO)c1ccccc1` [BENZOHYDROXAMATE] came in with a Kd of 7 mM.
`NC(=O)c1ccccc1O` [SALICYLAMIDE]: in data set [2], the Kd is more than 25 mM.
`O=C(O)c1ccccc1O` [SALICYLIC ACID] came in with a Kd in data set [2] of more than 25 mM.
As to `N#CCc1cccc(-c2ccc(S(=O)(=O)CCOc3ccc4ccccc4c3C(=O)NO)cc2)c1`, the IC50 in data set [1] was 0.062 µM.
Compound `CCOC(=O)CC(=O)C(F)(F)F` came in with a Kd in data set [2] of more than 25 mM.
